Screens: PubChem, several laboratories
Only some compounds are listed: those with a hit (about 1.5% of all), similar ones and a draw of the others.
RanGTP-Impb inh = disruptors of Ran-importin-beta complex formation – biochemical, FRET, CFP-Ran, YFP-importin-beta, homogeneous, primary screen; cell-free CFP-Ran/YFP-importin-beta FRET ratio; inhibition, % (test concentration not listed); 300,000 tested, 1.1% active; AID 2216;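 active = more than half of the replicate wells show a fall in the fluorescence ratio signal beyond about 16%, limit read from the data, passing the limit was not always enough; inconclusive = exactly half of the replicate wells pass the set limit; inactive = fewer than half of replicates pass the limit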;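 note: 0% = DMSO wells and 100% = Ran loaded with GDP instead of GTP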
Runt-CBFb FRET = Runt domain-CBFb interaction inhibition. Q01196+Q13951. Cerulean-Runt/Venus-CBFb FRET ratio 530/480, 1 h. inhibition, % at 20 µM. 220,000 tested, 0.46% active;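 active = inhibition over about 50% at 20 µM in the single-dose screen, limit read from the data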;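 note: 0% = DMSO wells and 100% = excess unlabeled CBFb competitor control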
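Schedule: protein complex preformed 1 h, compound exposure 1 h, room temperature, dark; test system: Cerulean-labeled Runt domain protein; amount: 100 nM per protein; buffer or medium: Tris 50 mM pH 7.5, KCl, K2SO4, 0.01% BSA; read-out: loss of energy transfer signal; detection: FRET fluorescence; controls: 5 µM unlabeled CBFb as full-inhibition high control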
Runt-SMMHC FRET = Runt domain-CBFb-SMMHC interaction inhibition. Q01196+Q13951. Cerulean-Runt/Venus-CBFb-SMMHC FRET ratio 530/480, 1 h. inhibition, % at 20 µM. 220,000 tested, 0.74% active. AID 1434;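 active = mean inhibition across duplicate retests at 20 µM reaching about 50%, limit read from the data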;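 note: 0% = DMSO wells and 100% = wells with excess untagged CBFb-SMMHC; inhibitors lower the FRET ratio by blocking Runt binding to CBFb-SMMHC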
Hck Nef HTS = blocks Nef-activated human Hck kinase. 220,000 tested, 0.68% active. Recombinant Hck-YEEI plus Nef, Z-Lyte FRET kinase assay. inhibition, % at 20 µM. P08631;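 active = Hck-Nef kinase inhibition above about 50%, limit read from the data; inactive = inhibition below that limit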;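 note: 0% = DMSO with Hck plus Nef and 100% = Hck alone without Nef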
Target sequence (P08631 whole entry, looked up): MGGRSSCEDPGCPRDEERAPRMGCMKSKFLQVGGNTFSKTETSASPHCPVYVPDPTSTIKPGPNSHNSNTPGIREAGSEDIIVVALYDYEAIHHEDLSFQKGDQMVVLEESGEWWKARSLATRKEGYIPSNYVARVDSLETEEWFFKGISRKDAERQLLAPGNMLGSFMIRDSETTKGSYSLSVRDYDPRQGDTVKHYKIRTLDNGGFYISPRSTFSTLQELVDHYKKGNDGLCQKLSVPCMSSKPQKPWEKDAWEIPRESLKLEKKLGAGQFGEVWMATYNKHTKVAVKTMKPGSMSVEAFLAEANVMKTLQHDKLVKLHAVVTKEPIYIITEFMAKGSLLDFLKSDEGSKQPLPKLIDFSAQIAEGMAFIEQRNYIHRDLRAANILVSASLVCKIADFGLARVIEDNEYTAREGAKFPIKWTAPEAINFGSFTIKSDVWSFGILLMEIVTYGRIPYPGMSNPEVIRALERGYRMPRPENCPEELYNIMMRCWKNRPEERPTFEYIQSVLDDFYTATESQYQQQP
CaV13 ICDI inh = Primary screen for inhibitors of IQ motif and Ca2+-dependent inactivation inhibitor domain binding in CACNA1D, Förster resonance energy transfer in living cells, …. 340,000 tested, 0.098% active. inhibition, % at 12.3 µM. HEK cells, CFP/YFP FRET ICDI-IQ, plate reader, 10 min; percent FRET-ratio fall versus neutral wells;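 active = mean replicate inhibition of at least 30% and at least 1% of replicates passing that level; inconclusive = only one of the two criteria is met; inactive = neither criterion is met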;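 note: 0% = median of the neutral control wells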
The depositor's hits bear a star.

Screening O=c1c2ccccc2c(C=Nc2ccc(O)cc2)c(O)n1Cc1ccccc1 returned RanGTP-Impb inh 33*, Runt-CBFb FRET -80, Runt-SMMHC FRET -79, Hck Nef HTS 18 and CaV13 ICDI inh -183.
`CC(=O)Nc1ccc2c3c(cccc13)C(=O)N(c1ccccc1)C2=O` gave RanGTP-Impb inh 73*, Runt-CBFb FRET 21, Runt-SMMHC FRET 87*, Hck Nef HTS 8 and CaV13 ICDI inh -5.
Screening c1ccc2c(NCCCN3CCOCC3)c3ccccc3nc2c1 returned Runt-CBFb FRET 99*, Runt-SMMHC FRET 92*, Hck Nef HTS 18 and CaV13 ICDI inh -2.
Screening C=CCn1c(N)c(C(=O)Nc2cccc(C)c2)c2nc3ccccc3nc21 returned RanGTP-Impb inh 22*, Runt-CBFb FRET 6, Runt-SMMHC FRET 8, Hck Nef HTS 13 and CaV13 ICDI inh -4.
`CCC(=O)Oc1ccc2c(C)c(Cl)c(=O)oc2c1` gave RanGTP-Impb inh 25*, Runt-CBFb FRET 83*, Runt-SMMHC FRET 127*, Hck Nef HTS 109* and CaV13 ICDI inh -4.
CCOC(=O)c1sc(N=NC2=C(O)CCCC2=O)c(C(=O)OCC)c1C was read as RanGTP-Impb inh 5, Runt-CBFb FRET -16, Runt-SMMHC FRET -20, Hck Nef HTS 51* and CaV13 ICDI inh -3.
For CCOc1ccc(S(=O)(=O)N(CC(=O)N2CCC(C(N)=O)CC2)c2ccc(F)cc2)cc1 the results were RanGTP-Impb inh 27* and CaV13 ICDI inh -11.
Screening COc1ccc(OC)c(NC(=O)C2CCN(C(=O)c3cccs3)CC2)c1 returned RanGTP-Impb inh 0, Runt-CBFb FRET 66*, Runt-SMMHC FRET 2, Hck Nef HTS 25 and CaV13 ICDI inh -5.
For CCCCn1c(=N)c(S(=O)(=O)c2ccc(Br)cc2)cc2c(=O)n3cccc(C)c3nc21 the results were RanGTP-Impb inh 0 and CaV13 ICDI inh -5.
Screening Cc1cccc(C)c1NC(=O)CSc1nnc(NC(=O)c2ccccc2C(=O)O)s1 returned RanGTP-Impb inh -2, Runt-CBFb FRET -10, Runt-SMMHC FRET 4, Hck Nef HTS 25 and CaV13 ICDI inh -3.
Screening Cc1cc(C)nc(SCc2nnc(SCC(=O)N3CCOCC3)o2)n1 returned RanGTP-Impb inh -1, Runt-CBFb FRET 0, Runt-SMMHC FRET -2, Hck Nef HTS -1 and CaV13 ICDI inh -5.
FC(F)(F)c1cc(-c2cccs2)nc2cc(-c3ccccc3)nn12 was read as RanGTP-Impb inh 46*, Runt-CBFb FRET 2, Runt-SMMHC FRET -3, Hck Nef HTS 3 and CaV13 ICDI inh -3.
CCS(=O)(=O)N1CCC(C(=O)NCc2ccc3c(c2)OCO3)CC1 was read as RanGTP-Impb inh -2, Runt-CBFb FRET 0, Runt-SMMHC FRET 3, Hck Nef HTS 25 and CaV13 ICDI inh -4.
For COc1ccc2nc(N3CCCCC3)c(C#N)cc2c1 the results were RanGTP-Impb inh 31*, Runt-CBFb FRET 74*, Runt-SMMHC FRET 41 and Hck Nef HTS 1.
For O=C(O)c1cc(N/N=C/C=C/c2ccccc2)ccc1Cl the results were RanGTP-Impb inh -2, Runt-CBFb FRET 39, Runt-SMMHC FRET 87*, Hck Nef HTS 1 and CaV13 ICDI inh -20.
COc1ccc2ccc(=O)oc2c1 was read as RanGTP-Impb inh inconclusive, Runt-CBFb FRET 1, Runt-SMMHC FRET 0 and Hck Nef HTS -1.
For COc1cc(C)c(Br)cc1S(=O)(=O)N1CCOCC1 the results were RanGTP-Impb inh inconclusive, Runt-CBFb FRET 2, Runt-SMMHC FRET 0, Hck Nef HTS 1 and CaV13 ICDI inh -5.
`CCOC(=O)/C=C1\NC2(CCCCC2)Cc2cc(OC)c(OC)cc21` gave RanGTP-Impb inh 7, Hck Nef HTS 6 and CaV13 ICDI inh -9.
Screening CCOC(=O)CSc1nc(N2CCOCC2)c2c(c1C#N)CC(C)(C)OC2 returned RanGTP-Impb inh -3 and CaV13 ICDI inh -20.
For Oc1ccc(-c2csc(-c3ccccc3)n2)cc1O the results were RanGTP-Impb inh -4, Runt-CBFb FRET 37, Runt-SMMHC FRET 52*, Hck Nef HTS -1 and CaV13 ICDI inh -6.
CC(=O)C1=C(C)NC(=O)NC1c1ccccc1OCC(=O)NCCc1ccccc1 (stereo unspecified) was read as RanGTP-Impb inh -1, Runt-CBFb FRET 4, Runt-SMMHC FRET 3, Hck Nef HTS -2 and CaV13 ICDI inh -10.
For O=C1CC(c2ccco2)Sc2ccccc2N1 (stereo unspecified) the results were RanGTP-Impb inh 2 and CaV13 ICDI inh -3.
COc1ccccc1-n1c([S-])c(C(=O)Nc2ccccc2C(F)(F)F)[n+]2ccc(C(=O)NCCO)cc12 was read as RanGTP-Impb inh 20*, Runt-CBFb FRET 6, Runt-SMMHC FRET 2, Hck Nef HTS 23 and CaV13 ICDI inh -3.
Screening Cc1cc(=O)oc2cc3c(cc12)OCCN3 returned RanGTP-Impb inh 97*, Runt-CBFb FRET 10, Runt-SMMHC FRET 44, Hck Nef HTS 107* and CaV13 ICDI inh 9.
Screening O=C(CCN1CCC(c2ccc(Cl)s2)=N1)c1ccc(Cl)s1 returned RanGTP-Impb inh 16*, Runt-CBFb FRET -9, Runt-SMMHC FRET -9, Hck Nef HTS 1 and CaV13 ICDI inh -5.
Screening O=C(COC(=O)Cc1c[nH]c2ccccc12)Nc1cccc(Br)c1 returned CaV13 ICDI inh -11.
Screening C=CCn1cc(C(=O)OC)c(=O)c2cc(S(=O)(=O)N3CCC(C)CC3)ccc21 returned RanGTP-Impb inh 1, Hck Nef HTS 0 and CaV13 ICDI inh -9.
`O=C(Nc1cccc(Cl)c1)Nc1nnc(-c2ccncc2)s1` gave RanGTP-Impb inh -1, Runt-CBFb FRET -7, Runt-SMMHC FRET -7, Hck Nef HTS 57* and CaV13 ICDI inh -2.
For Cc1cc(=O)oc2cc(OCCCN3C(=O)c4ccccc4C3=O)ccc12 the results were RanGTP-Impb inh -2, Runt-CBFb FRET -2, Runt-SMMHC FRET 8, Hck Nef HTS 9 and CaV13 ICDI inh -14.
For N#CCCn1c(-c2nonc2NC(=O)c2ccccc2Cl)nc2ccccc21 the results were RanGTP-Impb inh 3, Runt-CBFb FRET -2, Runt-SMMHC FRET 2 and Hck Nef HTS -1.
For O=S(=O)(NCC(c1ccc2c(c1)OCO2)N1CCOCC1)c1ccc(Br)cc1 (stereo unspecified) the results were RanGTP-Impb inh -5 and CaV13 ICDI inh -6.
Screening Cc1cc(=O)n2[nH]c(C)c(-c3ccccc3)c2n1 returned RanGTP-Impb inh -3, Runt-CBFb FRET 0, Runt-SMMHC FRET 4, Hck Nef HTS -2 and CaV13 ICDI inh -4.
